Reference: ChEMBL document CHEMBL1152210, “Synthesis and biological evaluation of alkoxycoumarins as novel nematicidal constituents” (Bioorg Med Chem Lett, 2008)
Calls of active or inactive are those of the source. No cut-off for these calls is given here.

Tests used:
Artemia salina = assay: Toxicity in Artemia salina after 24 hrs by serial dilution method; type: organism-based; details: in vivo
Oryzias latipes = assay: Toxicity in Oryzias latipes after 24 hrs by serial dilution method; type: organism-based; details: in vivo
[1] = system: Bursaphelenchus xylophilus; assay: Nematicidal activity against Bursaphelenchus xylophilus measured per cotton ball after 4 days by serial dilution method; type: functional
Outline: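 Cotton ball (5 mm), loaded with test compound or solvent and vacuum-dried, set on 4-day Botrytis cinerea mycelia grown on Czapek-Dox agar at 21 °C. 100 µl B. xylophilus suspension (ca. 15,000/ml in distilled water) injected into the ball; dish held at 26 °C for 4 days. Mycelial consumption scored; MED is the lowest active dose by serial dilution, top dose 160 µg/ball. Survival confirmed by methylene blue staining.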

Compound `C/C1=C\C[C@@H]2C[C@@H](C[C@]3(CC[C@H](C)[C@@H](C)O3)O2)OC(=O)[C@@H]2CC[C@@H](O)[C@H]3OC/C(=C\C=C\[C@H](C)C1)[C@]32O` [MILBEMECTIN] has an LC50 (Artemia salina) of 0.1 ppm, an LC100 (Artemia salina) of 0.6 ppm and an LC50 (Oryzias latipes) of 0.06 ppm. It also gave an LC100 (Oryzias latipes) of 0.25 ppm and an MED [1] of 0.6 µg.

For `COc1cc(OC)c2ccc(=O)oc2c1` [CITROPTEN], the MED [1] was 20 µg.

For `CCCCOc1cccc2oc(=O)ccc12`, the MED [1] was 40 µg.

For `COc1cc2ccccc2oc1=O`, the LC50 (Artemia salina) was > 80 ppm, the LC100 (Artemia salina) was > 80 ppm and the LC50 (Oryzias latipes) was > 100 ppm. The LC100 (Oryzias latipes) was > 100 ppm and the MED [1] was 80 µg.

`COc1cccc2oc(=O)ccc12` was tested, and the LC50 (Artemia salina) was 30 ppm, the LC100 (Artemia salina) was 20 ppm and the LC50 (Oryzias latipes) was 38 ppm. For the same compound, the LC100 (Oryzias latipes) was 50 ppm and the MED [1] was 20 µg.

With `CCCCCCCCOc1cccc2oc(=O)ccc12` the MED [1] was 40 µg.

`COc1ccc2ccc(=O)oc2c1` [HERNIARIN] showed an LC100 (Artemia salina) of 80 ppm, an LC100 (Oryzias latipes) of 75 ppm and an MED [1] of 40 µg.

For `COc1cccc2ccc(=O)oc12`, the LC50 (Artemia salina) was > 80 ppm, the LC100 (Artemia salina) was > 80 ppm and the LC50 (Oryzias latipes) was 100 ppm. The LC100 (Oryzias latipes) was > 100 ppm and the MED [1] was 80 µg.

In the case of `C=CCOc1cccc2oc(=O)ccc12`, the Activity [1] is reported as “inactive”.

In the case of `O=c1ccc2c(O)cccc2o1`, the Activity [1] is reported as “inactive”.

In the case of `COc1cc(=O)oc2ccccc12`, the LC50 (Artemia salina) is reported as 60 ppm, the LC100 (Artemia salina) is reported as > 80 ppm and the LC50 (Oryzias latipes) is reported as 75 ppm. The LC100 (Oryzias latipes) was 100 ppm and the Activity [1] was “inactive”.

`CCCOc1cccc2oc(=O)ccc12` showed an MED [1] of 20 µg.

Work on `CCCCCCCCCCCc1cccc(O)c1` yielded an LC50 (Artemia salina) of 1 ppm, an LC100 (Artemia salina) of 1.3 ppm and an LC50 (Oryzias latipes) of 3.8 ppm. It also gave an LC100 (Oryzias latipes) of 5 ppm and an MED [1] of 5 µg.

In the case of `CCOc1cccc2oc(=O)ccc12`, the LC50 (Artemia salina) is reported as > 80 ppm, the LC100 (Artemia salina) is reported as > 80 ppm and the LC50 (Oryzias latipes) is reported as 75 ppm. For the same compound, the LC100 (Oryzias latipes) was 100 ppm and the MED [1] was 10 µg.

In the case of `O=C(O)/C=C/c1ccccc1O`, the Activity [1] is reported as “inactive”.

In the case of `CCCCCOc1cccc2oc(=O)ccc12`, the MED [1] is reported as 40 µg.

In the case of `COc1ccc2oc(=O)ccc2c1`, the LC50 (Artemia salina) is reported as > 80 ppm, the LC100 (Artemia salina) is reported as > 80 ppm and the LC50 (Oryzias latipes) is reported as 75 ppm. It also gave an LC100 (Oryzias latipes) of 100 ppm and an MED [1] of 80 µg.

`O=c1ccc2c(OCc3ccccc3)cccc2o1` showed an MED [1] of 80 µg.

`O=c1ccc2ccccc2o1` [COUMARIN] was tested, and the LC50 (Artemia salina) was > 80 ppm, the LC100 (Artemia salina) was > 80 ppm and the LC50 (Oryzias latipes) was 38 ppm. For the same compound, the LC100 (Oryzias latipes) was 50 ppm and the MED [1] was 80 µg.

For `CCCCCCCCCc1cccc(O)c1`, the LC50 (Artemia salina) was 0.6 ppm, the LC100 (Artemia salina) was 1.3 ppm and the LC50 (Oryzias latipes) was 7.5 ppm. It also gave an LC100 (Oryzias latipes) of 10 ppm and an MED [1] of 2.5 µg.
